The results in this text go back to ChEMBL document CHEMBL1139827, “Synthesis and pharmacological profile of serofendic acids A and B” (Bioorg Med Chem, 2007).

Calls of active or inactive are those of the source. No cut-off for these calls is given here.

For data set [1], the system named is Cerebral cortex. Description: Protective effect against glutamate-induced neurotoxicity in fetal rat cerebral cortex at 1 uM after 24 hrs. It counts as functional, tissue-based. The method, boiled down:
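Primary cortical neurons from fetal Wistar rats (17–19 days gestation), used after 11–15 days in vitro; cytosine arabinoside 10 µM added at day 6. Compound present 1 h before, during and 24 h after 10 min exposure to 500 µM Glu. Viability by trypan blue exclusion (>200 cells/coverslip, five coverslips), % unstained cells; means ± SEM.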

In data set [2] the test system is Cerebral cortex. Description: Protective effect against glutamate-induced neurotoxicity in fetal rat cerebral cortex after 24 hrs. It counts as functional, tissue-based. The procedure, abridged:
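Wistar fetal rat cortical neurons (E17–19) grown on polyethyleneimine-coated coverslips, 10 µM cytosine arabinoside added from day 6, used at 11–15 DIV. Exposed to 500 µM Glu for 10 min; compound present 1 h before, during and 24 h after. Viability by trypan blue exclusion, >200 cells per coverslip, five coverslips, mean ± SEM.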

Data set [3] is described as follows: AUC in Sprague-Dawley rat at 1 mg/kg, iv. In kind it is ADME, organism-based. Set-up: dose 1 mg/kg, route intravenous. The note with it: plasma. The procedure, abridged: (§1)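 Fasted SD rats (n = 3, 290–260 g) given 1 mg/kg iv, dosing solution 1 mg/ml in 30% DMSO/5% glucose. Blood sampled at 0.25, 0.5, 1, 2, 4, 6 and 8 h. Plasma (0.1 ml) mixed with MeOH/HClO4 (500:1, 0.2 ml), centrifuged 12,000 rpm for 5 min and filtered. Plasma PK parameters derived from these samples.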

Data set [4] can be described thus: Total clearance in Sprague-Dawley rat at 1 mg/kg, iv. It counts as ADME, organism-based. More on the design: dose 1 mg/kg, route intravenous. To be noted: in vivo. The procedure, abridged: as §1
Data set [5] is described as follows: Volume of distribution at steady state in Sprague-Dawley rat at 1 mg/kg, iv. To be noted: in vivo, read-out: Vdss. In kind it is ADME, organism-based. More on the design: dose 1 mg/kg, route intravenous. The procedure, abridged: as §1
Data set [6] can be described thus: Half life in Sprague-Dawley rat at 1 mg/kg, iv. In kind it is ADME, organism-based. More on the design: dose 1 mg/kg, route intravenous. The note with it: in vivo. The method, boiled down:
as §1

A short description of data set [7]: Ratio of drug level in brain to plasma in Sprague-Dawley rat at 1 mg/kg, iv after 0.5 hr. It counts as ADME, organism-based. Set-up: dose 1 mg/kg, route intravenous. The note with it: read-out: BPR. The method, boiled down:
(§2)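 SD rats (n = 3, fasted) given 1 mg/kg iv in 30% DMSO/5% glucose. Brain and blood taken at 0.5 and 2 h. Brain homogenized (20% saline). Brain homogenate or plasma (0.1 ml) treated with MeOH/HClO4 (500:1, 0.2 ml), centrifuged 12,000 rpm for 5 min, filtered. Brain-to-plasma concentration ratio calculated.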

Data set [8] can be described thus: Half life in Sprague-Dawley rat at 5 mg/kg, po. The note with it: in vivo. Set-up: dose 5 mg/kg, route oral. It counts as ADME, organism-based. The procedure, abridged: (§3)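 Fasted SD rats (n = 3) dosed orally at 5 mg/kg, 1 mg/ml in 0.5% methyl cellulose. Plasma sampled at 0.25, 0.5, 1, 2, 4, 6 and 8 h. Plasma (0.1 ml) deproteinized with MeOH/HClO4 (500:1, 0.2 ml), spun 12,000 rpm for 5 min, filtered. Bioavailability set against the 1 mg/kg iv dosing.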

A short description of data set [9]: AUC in Sprague-Dawley rat at 5 mg/kg, po. More on the design: dose 5 mg/kg, route oral. To be noted: plasma. It counts as ADME, organism-based. The procedure, abridged: as §3
The nature of data set [10]: Cmax in Sprague-Dawley rat at 5 mg/kg, po. Set-up: dose 5 mg/kg, route oral. In kind it is ADME, organism-based. The note with it: in vivo. The method, boiled down: as §3
A short description of data set [11]: Oral bioavailability in Sprague-Dawley rat at 5 mg/kg. It counts as ADME, organism-based. The note with it: in vivo. The method, boiled down:
as §3

Data set [12] is described as follows: Tmax in Sprague-Dawley rat at 5 mg/kg, po. In kind it is ADME, organism-based. Set-up: dose 5 mg/kg, route oral. The note with it: in vivo. The method, boiled down: as §3
Data set [13] can be described thus: Ratio of drug level in brain to plasma in Sprague-Dawley rat at 1 mg/kg, iv after 2 hrs. It counts as ADME, organism-based. More on the design: dose 1 mg/kg, route intravenous. The note with it: read-out: BPR. The procedure, abridged: as §2

Turning to `C[C@]12N[C@H](Cc3ccccc31)c1ccccc12`, the result in data set [1] was Active.
In general, AUC refers to concentration integrated over time. A higher AUC goes with more exposure. For orientation: clearance means the volume of plasma or blood freed of the substance per unit of time. Low readings indicate a low capacity for elimination, high ones a high capacity for elimination. What is called half-life is the time in which the quantity being followed falls by half. Lower therefore signals rapid decline. With `C[S@+]([O-])C[C@H]1[C@H]2CC[C@@]3(CC[C@H]4[C@@](C)(CCC[C@]4(C)C(=O)O)[C@@H]3C2)[C@@H]1O` [SEROFENDIC ACID A], the outcome in [2] was Active. The same molecule had an AUC in data set [3] of 1950 ng·h/mL. This molecule had a clearance in data set [4] of 8.67 mL/min/kg. For the same molecule, in data set [5], the Vd was 0.33 L/kg. In [6], the half-life was 28.8 min.
What is called Cmax is the peak of the concentration-time curve. As usually defined, the bioavailability is dose-corrected exposure relative to a reference, in per cent. A low value points to little systemic uptake. In general, Tmax refers to the time at which the peak concentration occurs. On to `C[S@@+]([O-])C[C@H]1[C@H]2CC[C@@]3(CC[C@H]4[C@@](C)(CCC[C@]4(C)C(=O)O)[C@@H]3C2)[C@@H]1O` [SEROFENDIC ACID B], for which the outcome in data set [2] was Active. For the same molecule, the Kp at 0.5 h in data set [7] came out at 0.021. Also, the figures for the AUC in data set [3] and in data set [9] were 2780 ng·h/mL and 5640 ng·h/mL, respectively. Also, the half-life in data set [8] is 234 min; in data set [6] it was 39 min. The clearance in data set [4] is 6 mL/min/kg. Also, the peak level in data set [10] (Cmax) was 2050 ng/mL. The same molecule registered a bioavailability in data set [11] of 41%. In addition, the Tmax in [12] was found to be 19.8 min. The Vd in data set [5] is 0.33 L/kg.
For the molecule `COC(=O)[C@@]1(C)CCC[C@@]2(C)[C@@H]3C[C@@H]4CC[C@@]3(CC[C@@H]21)[C@H](O)[C@H]4C[S+](C)[O-]` (stereo partly drawn) [SEROFENDIC ACID METHYLESTER], the Kp at 2 h in data set [13] stood at 2.21. Besides, the Kp at 0.5 h in data set [7] was found to be 2.2. In addition, in data set [3], the AUC was determined as 1440 ng·h/mL. The molecule further gave a clearance in [4] of 14.7 mL/min/kg. In addition, in data set [5], the Vd turned out to be 0.57 L/kg. For the same molecule, the half-life in data set [6] was 33 min.
